Assays:
Type in all cases: functional
[1] = tested on: HOP-92; test: Growth inhibition of human HOP-92 cells assessed as cell growth at 0.01 uM incubated for 48 hrs by sulforhodamine B assay relative to control; details: read-out: Activity
[2] = tested on: HT-29; test: Growth inhibition of human HT-29 cells assessed as cell growth at 0.01 uM incubated for 48 hrs by sulforhodamine B assay relative to control; details: read-out: Activity
[3] = tested on: KM12; test: Growth inhibition of human KM12 cells assessed as cell growth at 0.01 uM incubated for 48 hrs by sulforhodamine B assay relative to control; details: read-out: Activity
[4] = tested on: SF-295; test: Growth inhibition of human SF-295 cells assessed as cell growth at 0.01 uM incubated for 48 hrs by sulforhodamine B assay relative to control; details: read-out: Activity
[5] = tested on: SK-MEL-2; test: Growth inhibition of human SK-MEL-2 cells assessed as cell growth at 0.01 uM incubated for 48 hrs by sulforhodamine B assay relative to control; details: read-out: Activity
[6] = tested on: SK-MEL-5; test: Growth inhibition of human SK-MEL-5 cells assessed as cell growth at 0.01 uM incubated for 48 hrs by sulforhodamine B assay relative to control; details: read-out: Activity
[7] = tested on: ACHN; test: Growth inhibition of human ACHN cells assessed as cell growth at 0.01 uM incubated for 48 hrs by sulforhodamine B assay relative to control; details: read-out: Activity
[8] = tested on: CAKI-1; test: Growth inhibition of human CAKI-1 cells assessed as cell growth at 0.01 uM incubated for 48 hrs by sulforhodamine B assay relative to control; details: read-out: Activity
Summary of the method: (§1)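 NCI Developmental Therapeutics Program NCI60 panel. Compounds that were active in the 10 µM one-dose screen went on to dose–response testing. Growth at each concentration is expressed relative to untreated control (100%). GI50 (concentration giving 50% of maximal inhibition of proliferation) and TGI (concentration giving total growth inhibition) were derived from the curves.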

[9] = tested on: SN12C; test: Growth inhibition of human SN12C cells assessed as cell growth at 0.01 uM incubated for 48 hrs by sulforhodamine B assay relative to control; details: read-out: Activity
[10] = tested on: K562; test: Growth inhibition of human K562 cells assessed as cell growth at 0.1 uM incubated for 48 hrs by sulforhodamine B assay relative to control; details: read-out: Activity
[11] = tested on: SF-539; test: Growth inhibition of human SF-539 cells assessed as cell growth at 0.1 uM incubated for 48 hrs by sulforhodamine B assay relative to control; details: read-out: Activity
[12] = tested on: SK-MEL-5; test: Growth inhibition of human SK-MEL-5 cells assessed as cell growth at 0.1 uM incubated for 48 hrs by sulforhodamine B assay relative to control; details: read-out: Activity
[13] = tested on: UACC-62; test: Growth inhibition of human UACC-62 cells assessed as cell growth at 0.1 uM incubated for 48 hrs by sulforhodamine B assay relative to control; details: read-out: Activity
[14] = tested on: MCF7; test: Growth inhibition of human MCF7 cells assessed as cell growth at 0.1 uM incubated for 48 hrs by sulforhodamine B assay relative to control; details: read-out: Activity
[15] = tested on: A549; test: Growth inhibition of human A549/ATCC cells assessed as cell growth at 1 uM incubated for 48 hrs by sulforhodamine B assay relative to control; details: read-out: Activity; summary of the method: as §1
[16] = tested on: NCI-H460; test: Growth inhibition of human NCI-H460 cells assessed as cell growth at 1 uM incubated for 48 hrs by sulforhodamine B assay relative to control; details: read-out: Activity
[17] = tested on: COLO 205; test: Growth inhibition of human COLO 205 cells assessed as cell growth at 1 uM incubated for 48 hrs by sulforhodamine B assay relative to control; details: read-out: Activity; summary of the method: as §1
[18] = tested on: HCC 2998; test: Growth inhibition of human HCC 2998 cells assessed as cell growth at 1 uM incubated for 48 hrs by sulforhodamine B assay relative to control; details: read-out: Activity; summary of the method: as §1
[19] = tested on: SF-539; test: Growth inhibition of human SF-539 cells assessed as cell growth at 1 uM incubated for 48 hrs by sulforhodamine B assay relative to control; details: read-out: Activity
[20] = tested on: MDA-MB-435; test: Growth inhibition of human MDA-MB-435 cells assessed as cell growth at 1 uM incubated for 48 hrs by sulforhodamine B assay relative to control; details: read-out: Activity
[21] = tested on: SK-MEL-5; test: Growth inhibition of human SK-MEL-5 cells assessed as cell growth at 1 uM incubated for 48 hrs by sulforhodamine B assay relative to control; details: read-out: Activity
[22] = tested on: UACC-257; test: Growth inhibition of human UACC-257 cells assessed as cell growth at 1 uM incubated for 48 hrs by sulforhodamine B assay relative to control; details: read-out: Activity
[23] = tested on: UACC-62; test: Growth inhibition of human UACC-62 cells assessed as cell growth at 1 uM incubated for 48 hrs by sulforhodamine B assay relative to control; details: read-out: Activity
[24] = tested on: UO-31; test: Growth inhibition of human UO-31 cells assessed as cell growth at 1 uM incubated for 48 hrs by sulforhodamine B assay relative to control; details: read-out: Activity
[25] = tested on: HCC 2998; test: Growth inhibition of human HCC 2998 cells assessed as cell growth at 100 uM incubated for 48 hrs by sulforhodamine B assay relative to control; details: read-out: Activity; summary of the method: as §1
[26] = tested on: UACC-62; test: Growth inhibition of human UACC-62 cells assessed as cell growth at 100 uM incubated for 48 hrs by sulforhodamine B assay relative to control; details: read-out: Activity
[27] = tested on: SK-OV-3; test: Growth inhibition of human SK-OV-3 cells assessed as cell growth at 100 uM incubated for 48 hrs by sulforhodamine B assay relative to control; details: read-out: Activity
[28] = tested on: RXF 393; test: Growth inhibition of human RXF 393 cells assessed as cell growth at 100 uM incubated for 48 hrs by sulforhodamine B assay relative to control; details: read-out: Activity
[29] = tested on: Hs-578T; test: Growth inhibition of human Hs-578T cells assessed as cell growth at 100 uM incubated for 48 hrs by sulforhodamine B assay relative to control; details: read-out: Activity
[30] = tested on: NCI-H23; test: Growth inhibition of human NCI-H23 cells incubated for 48 hrs by sulforhodamine B assay
Summary of the method: (§2)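 NCI60 panel at the NCI Developmental Therapeutics Program. Only compounds active in the 10 µM screen went to dose-response testing. GI50, the concentration giving 50% of maximal inhibition of proliferation, and TGI, the concentration giving total growth inhibition, were derived from the dose-response curves.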

[31] = tested on: MDA-MB-435; test: Growth inhibition of human MDA-MB-435 cells incubated for 48 hrs by sulforhodamine B assay; details: for CC50: read-out: LC50 (the source's name); summary of the method: as §2
[32] = tested on: 786-0; test: Growth inhibition of human 786-0 cells incubated for 48 hrs by sulforhodamine B assay; details: for CC50: read-out: LC50 (the source's name); summary of the method: as §1
[33] = tested on: A498; test: Growth inhibition of human A498 cells incubated for 48 hrs by sulforhodamine B assay; details: for CC50: read-out: LC50 (the source's name); summary of the method: as §1
[34] = tested on: CAKI-1; test: Growth inhibition of human CAKI-1 cells incubated for 48 hrs by sulforhodamine B assay; details: for CC50: read-out: LC50 (the source's name); summary of the method: as §1
[35] = tested on: BT-549; test: Growth inhibition of human BT-549 cells incubated for 48 hrs by sulforhodamine B assay; details: for CC50: read-out: LC50 (the source's name); summary of the method: as §1
[36] = tested on: SR; test: Growth inhibition of human SR cells assessed as cell growth at 0.01 uM incubated for 48 hrs by sulforhodamine B assay relative to control; details: read-out: Activity
[37] = tested on: SR; test: Growth inhibition of human SR cells assessed as cell growth at 0.1 uM incubated for 48 hrs by sulforhodamine B assay relative to control; details: read-out: Activity

## Cc1cccc(NC(=O)c2sc3nc4c(cc3c2N)C(=O)CCC4)c1
[1]
  growth at 0.01 µM: 87%
[2]
  growth at 0.01 µM: 97%
[3]
  growth at 0.01 µM: 95%
[4]
  growth at 0.01 µM: 88%
[5]
  growth at 0.01 µM: 101%
[6]
  growth at 0.01 µM: 97%
[7]
  growth at 0.01 µM: 90%
[8]
  growth at 0.01 µM: 89%
[9]
  growth at 0.01 µM: 95%
[10]
  growth at 0.1 µM: 44%
[11]
  growth at 0.1 µM: 75%
[12]
  growth at 0.1 µM: 44%
[13]
  growth at 0.1 µM: 72%
[14]
  growth at 0.1 µM: 56%
[15]
  growth at 1 µM: 19%
[16]
  growth at 1 µM: 8%
[17]
  growth at 1 µM: -17%
[18]
  growth at 1 µM: 28%
[19]
  growth at 1 µM: -38%
[20]
  growth at 1 µM: -61%
[21]
  growth at 1 µM: 16%
[22]
  growth at 1 µM: 53%
[23]
  growth at 1 µM: 29%
[24]
  growth at 1 µM: 55%
[25]
  growth at 100 µM: -23%
[26]
  growth at 100 µM: 33%
[27]
  growth at 100 µM: -16%
[28]
  growth at 100 µM: 5%
[29]
  growth at 100 µM: -48%
[30]
  GI50: 0.481 µM
  LC50 (50% lethal concentration): > 100 µM
  TGI: ≥ 100 µM
[31]
  GI50: 0.0297 µM
  TGI: 0.115 µM
  CC50: 0.681 µM
[32]
  GI50: 0.404 µM
  TGI: ≥ 100 µM
  CC50: ≥ 100 µM
[33]
  GI50: 0.139 µM
  TGI: 0.701 µM
  CC50: > 100 µM
[34]
  GI50: 0.359 µM
  TGI: > 100 µM
  CC50: > 100 µM
[35]
  TGI: ≥ 100 µM
  CC50: > 100 µM

## Cc1ccc(NC(=O)c2sc3nc4c(cc3c2N)C(=O)CCC4)cc1C
[36]
  growth at 0.01 µM: 106%
[1]
  growth at 0.01 µM: 87%
[2]
  growth at 0.01 µM: 106%
[3]
  growth at 0.01 µM: 98%
[4]
  growth at 0.01 µM: 91%
[5]
  growth at 0.01 µM: 105%
[6]
  growth at 0.01 µM: 95%
[7]
  growth at 0.01 µM: 98%
[8]
  growth at 0.01 µM: 96%
[9]
  growth at 0.01 µM: 94%
[10]
  growth at 0.1 µM: 118%
[37]
  growth at 0.1 µM: 108%
[11]
  growth at 0.1 µM: 90%
[12]
  growth at 0.1 µM: 90%
[14]
  growth at 0.1 µM: 86%
[15]
  growth at 1 µM: 40%
[16]
  growth at 1 µM: 11%
[17]
  growth at 1 µM: -13%
[18]
  growth at 1 µM: 57%
[19]
  growth at 1 µM: 21%
[20]
  growth at 1 µM: -58%
[21]
  growth at 1 µM: 21%
[22]
  growth at 1 µM: 50%
[24]
  growth at 1 µM: 42%
[25]
  growth at 100 µM: 5%
[27]
  growth at 100 µM: 8%
[28]
  growth at 100 µM: 14%
[29]
  growth at 100 µM: 17%
[31]
  GI50: 0.121 µM
  TGI: 0.322 µM
[32]
  GI50: 0.614 µM
  TGI: > 100 µM
  CC50: > 100 µM
[33]
  GI50: 0.198 µM
  CC50: > 100 µM
[34]
  TGI: > 100 µM
  CC50: > 100 µM
[35]
  TGI: > 100 µM
  CC50: > 100 µM

## CN1CCc2nc3sc(C(N)=O)c(N)c3c(-c3cccs3)c2C1
[36]
  growth at 0.01 µM: 97%
[1]
  growth at 0.01 µM: 127%
[2]
  growth at 0.01 µM: 106%
[3]
  growth at 0.01 µM: 103%
[4]
  growth at 0.01 µM: 93%
[5]
  growth at 0.01 µM: 107%
[6]
  growth at 0.01 µM: 96%
[8]
  growth at 0.01 µM: 95%
[9]
  growth at 0.01 µM: 98%
[10]
  growth at 0.1 µM: 97%
[37]
  growth at 0.1 µM: 96%
[11]
  growth at 0.1 µM: 104%
[12]
  growth at 0.1 µM: 91%
[13]
  growth at 0.1 µM: 105%
[14]
  growth at 0.1 µM: 107%
[15]
  growth at 1 µM: 91%
[16]
  growth at 1 µM: 108%
[17]
  growth at 1 µM: 69%
[18]
  growth at 1 µM: 94%
[19]
  growth at 1 µM: 90%
[20]
  growth at 1 µM: 90%
[21]
  growth at 1 µM: 64%
[22]
  growth at 1 µM: 111%
[23]
  growth at 1 µM: 93%
[24]
  growth at 1 µM: 95%
[25]
  growth at 100 µM: -29%
[26]
  growth at 100 µM: -55%
[27]
  growth at 100 µM: 17%
[28]
  growth at 100 µM: -46%
[29]
  growth at 100 µM: -13%
[30]
  GI50: 2.87 µM
  LC50 (50% lethal concentration): > 100 µM
  TGI: 12.6 µM
[31]
  GI50: 3.13 µM
  TGI: > 100 µM
  CC50: > 100 µM
[32]
  GI50: 4.41 µM
  TGI: > 100 µM
  CC50: > 100 µM
[33]
  GI50: 2.58 µM
  TGI: 7.27 µM
  CC50: > 100 µM
[34]
  GI50: 2.82 µM
  TGI: > 100 µM
  CC50: > 100 µM
[35]
  GI50: 3.26 µM
  TGI: 35.5 µM
  CC50: > 100 µM

Source: ChEMBL document CHEMBL4715736, “Identification of anticancer agents based on the thieno[2,3-b]pyridine and 1H-pyrazole molecular scaffolds” (2016)
